Measurements: ChEMBL document CHEMBL1140385, “Synthesis and antibacterial activity of 3-substituted-6-(3-ethyl-4-methylanilino)uracils” (J Med Chem, 2005)
≈ marks a conversion by molar mass, not a printed value.

Key:
Bacillus subtilis = experiment: In vitro minimum inhibitory concentration against Bacillus subtilis upon incubation at 37 degree C for 16 to 24 h; assay type: functional
Enterococcus faecium [1] = experiment: In vitro minimum inhibitory concentration against Enterococcus fecium upon incubation at 37 degree C for 16 to 24 hr by dissolving in DMSO (1%); assay type: functional
Outline: (§1)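 Broth microdilution (modified NCCLS M7-A4). Enterococci grown to log phase in brain-heart infusion broth, seeded at (3-7) × 10⁵ CFU/mL. Compounds 2-fold diluted from DMSO stocks, 20 to 1.25 µg/mL, final 1% DMSO, in duplicate. Incubated 37 °C, 16-24 h, with shaking. OD600 read.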

Enterococcus faecalis [2] = experiment: In vitro minimum inhibitory concentration against Enterococcus faecalis upon incubation at 37 degree C for 16 to 24 hr by dissolving in DMSO (1%); assay type: functional
Outline: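 Log-phase E. faecalis was grown in brain-heart infusion broth and seeded at (3-7) × 10^5 CFU/mL. Duplicate 2-fold dilutions ran from 20 to 1.25 µg/mL, final 1% DMSO. After 16-24 h at 37 °C with shaking, OD600 was read.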

Staphylococcus aureus [3] = experiment: In vitro minimum inhibitory concentration against Staphylococcus aureus upon incubation at 37 degree C for 16 to 24 hr by dissolving in DMSO (1%); assay type: functional
Staphylococcus aureus [4] = experiment: In vitro minimum inhibitory concentration against Staphylococcus aureus (Smith) upon incubation at 37 degree C for 16 to 24 hr by dissolving in DMSO (1%); assay type: functional
Enterococcus faecium [5] = experiment: In vitro minimum inhibitory concentration against Vancomycin resistant Enterococci faecium upon incubation at 37 degree C for 16 to 24 hr by dissolving in DMSO (1%); assay type: functional; outline: as §1
Staphylococcus aureus [6] = experiment: In vitro minimum inhibitory concentration against Methicillin-resistant Staphylococcus aureus upon incubation at 37 degree C for 16 to 24 hr by dissolving in DMSO (1%); assay type: functional
Outline: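 Broth microdilution (modified NCCLS M7-A4). Staphylococci grown to log phase in Luria broth, seeded at (3-7) × 10⁵ CFU/mL. Compounds 2-fold diluted from DMSO stocks, 20 to 1.25 µg/mL, final 1% DMSO, in duplicate. Incubated 37 °C, 16-24 h, with shaking. OD600 read.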

[7] = molecular target: DNA polymerase III PolC-type (Bacillus subtilis (strain 168), UniProt P13267); experiment: Inhibitory concentration against Bacillus subtilis DNA polymerase IIIC using [3H]dTMP 250 pM (30 degree C for 10 min)
Outline: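 Homogeneous recombinant B. subtilis pol IIIC, 0.025-0.06 units, acted on activated calf thymus DNA with Mg2+, DTT, glycerol, dATP, dCTP, dTTP and [3H]dTTP, without dGTP. Compounds were serially diluted from DMSO. Reactions ran 10 min at 30 °C, were stopped with TCA-pyrophosphate, and the filter-collected precipitate was scintillation counted. Apparent Ki was read directly from this truncated assay; average standard deviation ±44%.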

Enterococcus faecalis [8] = experiment: Serum effect on MIC of compound was measured against Enterococcus faecalis as ratio of MIC value in presence and absence of 50% fetal calf serum; assay type: functional
Outline: (§2)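 Broth microdilution MIC was repeated with 50% fetal calf serum added to the growth medium (LB for S. aureus, brain-heart infusion broth for E. faecalis). The inoculum was (3-7) × 10^5 CFU/mL in 1% DMSO, incubated at 37 °C for 16-24 h, and read by OD600. The serum effect is the MIC with serum relative to the MIC without serum.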

Staphylococcus aureus [9] = experiment: Serum effect on MIC against Staphylococcus aureus (Smith) as ratio of MIC value in presence and absence of 50% fetal calf serum; assay type: functional; outline: as §2
Staphylococcus aureus [10] = experiment: Effect on survival of staphylococcus aureus (Smith) ip-infected mice at a concentration 10 mg/kg; assay type: functional
Outline: (§3)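 Male pathogen-free Swiss-Webster mice (20-24 g), groups of five, infected ip with ca. 10⁸ CFU log-phase S. aureus Smith (grown 37 °C in LB, washed, in 0.5 mL LB). Single ip dose 15 min post-infection, in 10% DMSO/peanut oil or PBS. Survivors counted at 72 h post-infection.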

Staphylococcus aureus [11] = experiment: Effect on survival of staphylococcus aureus (Smith) ip-infected mice at a concentration 20 mg/kg; assay type: functional; outline: as §3
[12] = Area under the plasma concentration curve determined in mouse after subcutaneous administration at 20 mg/kg; assay type: ADME, organism-based; set-up: dose 20 mg/kg, route subcutaneous; details: in vivo, sc
Outline: (§4)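 Male Swiss-Webster mice got single sc doses of 20 or 60 mg/kg in 30% aqueous HP-β-cyclodextrin, or 20, 200 or 400 mg/kg in KOH-neutralized PBS. Groups of three were bled by cardiac puncture before dosing and at 5, 15, 30, 60, 120 and 180 min, plus 360 min at 400 mg/kg. Plasma drug was measured by C18 reverse-phase HPLC at 282 nm against a spiked-plasma standard curve.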

[13] = Area under the plasma concentration curve determined in mouse after subcutaneous administration at 60 mg/kg; assay type: ADME, organism-based; set-up: dose 60 mg/kg, route subcutaneous; details: in vivo, sc; outline: as §4
[14] = Half life in mouse after subcutaneous administration at 20 mg/kg; assay type: ADME, organism-based; set-up: dose 20 mg/kg, route subcutaneous; details: in vivo, sc; outline: as §4
[15] = Maximum plasma concentration in mouse after intravenous administration at 20 mg/kg; assay type: ADME, organism-based; set-up: dose 20 mg/kg, route intravenous
Outline: (§5)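 Male Swiss-Webster mice (20-24 g) got a 20 mg/kg tail-vein iv bolus, either in 30% aqueous HP-β-cyclodextrin or in PBS neutralized with KOH. Groups of three were bled by cardiac puncture under halothane before dosing and at 2, 5, 15, 30, 60 and 120 min. Heparinized plasma was MeCN-treated and run on C18 HPLC at 282 nm against a spiked-plasma standard curve.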

[16] = Maximum plasma concentration in mouse after subcutaneous administration at 20 mg/kg; assay type: ADME, organism-based; set-up: dose 20 mg/kg, route subcutaneous; details: sc; outline: as §4
[17] = Maximum plasma concentration in mouse after subcutaneous administration at 60 mg/kg; assay type: ADME, organism-based; set-up: dose 60 mg/kg, route subcutaneous; details: sc; outline: as §4
[18] = Half life in mouse after intravenous administration at 20 mg/kg; assay type: ADME, organism-based; set-up: dose 20 mg/kg, route intravenous; details: in vivo; outline: as §5
[19] = Maximum time taken to reach Cmax was determined in mouse after subcutaneous administration at 20 mg/kg; assay type: ADME, organism-based; set-up: dose 20 mg/kg, route subcutaneous; details: in vivo, sc; outline: as §4
[20] = Maximum time taken to reach Cmax was determined in mouse after subcutaneous administration at 60 mg/kg; assay type: ADME, organism-based; set-up: dose 60 mg/kg, route subcutaneous; details: in vivo, sc; outline: as §4
[21] = Area under the plasma concentration curve determined in mouse after intravenous administration at 20 mg/kg; assay type: ADME, organism-based; set-up: dose 20 mg/kg, route intravenous; details: in vivo; outline: as §5
[22] = Area under the plasma concentration curve determined in mouse after subcutaneous administration at 200 mg/kg; assay type: ADME, organism-based; set-up: dose 200 mg/kg, route subcutaneous; details: in vivo, sc; outline: as §4
[23] = Area under the plasma concentration curve determined in mouse after subcutaneous administration at 400 mg/kg; assay type: ADME, organism-based; set-up: dose 400 mg/kg, route subcutaneous; details: in vivo, sc; outline: as §4
[24] = Maximum plasma concentration in mouse after peroral administration at 200 mg/kg; assay type: ADME, organism-based; set-up: dose 200 mg/kg, route oral; details: po
Outline: (§6)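 A single 200 mg/kg gavage dose in KOH-neutralized PBS was given to male Swiss-Webster mice. Blood was taken by cardiac puncture under halothane before dosing and at 15, 30, 60, 120 and 180 min. Heparinized plasma was deproteinized with equal-volume MeCN and quantified by C18 HPLC (282 nm) against a standard curve from compound-spiked plasma.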

[25] = Half life in mouse after peroral administration at 200 mg/kg; assay type: ADME, organism-based; set-up: dose 200 mg/kg, route oral; details: in vivo, po; outline: as §6
[26] = Maximum time taken to reach Cmax was determined in mouse after peroral administration at 200 mg/kg; assay type: ADME, organism-based; set-up: dose 200 mg/kg, route oral; details: in vivo, po; outline: as §6
[27] = Area under the plasma concentration curve determined in mouse after peroral administration at 200 mg/kg; assay type: ADME, organism-based; set-up: dose 200 mg/kg, route oral; details: in vivo, po; outline: as §6

DNA polymerase III PolC-type, sequence (P13267 whole entry, the tested form may be a part): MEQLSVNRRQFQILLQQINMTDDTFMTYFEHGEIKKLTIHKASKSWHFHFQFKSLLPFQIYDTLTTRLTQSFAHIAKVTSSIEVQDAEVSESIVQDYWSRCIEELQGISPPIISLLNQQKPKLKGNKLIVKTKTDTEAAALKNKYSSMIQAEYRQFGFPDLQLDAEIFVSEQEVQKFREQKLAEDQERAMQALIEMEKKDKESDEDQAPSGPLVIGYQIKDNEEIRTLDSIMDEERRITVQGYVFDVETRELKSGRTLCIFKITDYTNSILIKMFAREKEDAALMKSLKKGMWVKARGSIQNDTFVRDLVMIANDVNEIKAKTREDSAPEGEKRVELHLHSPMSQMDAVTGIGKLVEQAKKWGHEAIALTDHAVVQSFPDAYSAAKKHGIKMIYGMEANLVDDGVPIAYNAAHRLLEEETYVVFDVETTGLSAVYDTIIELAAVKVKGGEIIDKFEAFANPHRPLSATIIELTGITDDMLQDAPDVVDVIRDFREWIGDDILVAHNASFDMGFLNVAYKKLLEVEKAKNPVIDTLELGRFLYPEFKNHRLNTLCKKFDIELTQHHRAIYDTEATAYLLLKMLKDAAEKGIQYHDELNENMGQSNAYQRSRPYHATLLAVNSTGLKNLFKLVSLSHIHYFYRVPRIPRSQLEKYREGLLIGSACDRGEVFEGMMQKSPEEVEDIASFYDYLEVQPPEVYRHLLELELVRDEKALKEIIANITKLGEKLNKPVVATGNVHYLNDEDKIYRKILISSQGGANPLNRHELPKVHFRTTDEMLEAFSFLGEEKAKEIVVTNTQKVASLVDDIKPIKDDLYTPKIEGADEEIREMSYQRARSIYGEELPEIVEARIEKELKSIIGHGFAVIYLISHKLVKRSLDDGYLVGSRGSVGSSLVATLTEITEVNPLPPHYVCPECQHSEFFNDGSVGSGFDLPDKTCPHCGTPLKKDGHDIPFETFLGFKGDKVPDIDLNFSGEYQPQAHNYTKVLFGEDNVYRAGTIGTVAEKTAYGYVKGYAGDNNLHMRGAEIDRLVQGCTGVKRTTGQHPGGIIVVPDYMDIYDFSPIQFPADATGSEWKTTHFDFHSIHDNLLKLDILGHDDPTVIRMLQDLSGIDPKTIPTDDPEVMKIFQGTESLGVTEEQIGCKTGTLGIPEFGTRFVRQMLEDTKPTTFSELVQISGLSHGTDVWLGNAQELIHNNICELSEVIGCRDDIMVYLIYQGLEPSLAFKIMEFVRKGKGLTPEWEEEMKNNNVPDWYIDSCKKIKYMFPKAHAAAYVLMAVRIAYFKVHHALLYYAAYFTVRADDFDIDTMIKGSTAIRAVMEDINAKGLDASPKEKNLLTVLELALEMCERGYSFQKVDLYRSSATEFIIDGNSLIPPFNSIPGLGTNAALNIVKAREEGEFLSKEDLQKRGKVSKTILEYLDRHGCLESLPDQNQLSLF

Compound | MIC (Enterococcus faecium [1]) [mg/L] | MIC (Enterococcus faecalis [2]) [mg/L] | MIC (Staphylococcus aureus [3]) [mg/L] | MIC (Staphylococcus aureus [4]) [mg/L] | MIC (Enterococcus faecium [5]) [mg/L] | MIC (Staphylococcus aureus [6]) [mg/L] | Ki [7] [µM] | MIC+/MIC- (Enterococcus faecalis [8]) | MIC+/MIC- (Staphylococcus aureus [9]) | Activity (Staphylococcus aureus [10]) | Activity (Staphylococcus aureus [11]) | AUC [12] [µg·h/mL] | AUC [21] [µg·h/mL] | also measured
CCc1cc(Nc2cc(=O)n(CCCCCCCCN3CCOCC3)c(=O)[nH]2)ccc1C | 10 (≈ 22.6 µM) | 10 (≈ 22.6 µM) | 10 (≈ 22.6 µM) | 10 (≈ 22.6 µM) | 5 (≈ 11.3 µM) | 20 (≈ 45.2 µM) | 0.076 | >12.8 | >7.1 | – | – | – | – | MIC (Bacillus subtilis): 2.5 mg/L (≈ 5.65 µM)
CCc1cc(Nc2cc(=O)n(CCOCCOC)c(=O)[nH]2)ccc1C | 5 (≈ 14.4 µM) | 5 (≈ 14.4 µM) | 5 (≈ 14.4 µM) | – | 5 (≈ 14.4 µM) | 5 (≈ 14.4 µM) | – | – | 5.5 | 2 | – | – | – | –
CCc1cc(Nc2cc(=O)n(CCCCO)c(=O)[nH]2)ccc1C | 5 (≈ 15.8 µM) | 5 (≈ 15.8 µM) | – | 5 (≈ 15.8 µM) | 5 (≈ 15.8 µM) | 5 (≈ 15.8 µM) | 0.055 | – | 7.5 | 3 | 5 | 7.77 | 4.8 | AUC [13]: 20.2 µg·h/mL; half-life [14]: 29.3 min; Cmax [15]: 53 µg/mL; Cmax [16]: 5.1 µg/mL; Cmax [17]: 13 µg/mL; half-life [18]: 33 min; Tmax [19]: 15 min; Tmax [20]: 15 min
CCc1cc(Nc2cc(=O)n(CCOCCO)c(=O)[nH]2)ccc1C | 5 (≈ 15 µM) | 5 (≈ 15 µM) | – | 5 (≈ 15 µM) | 2.5 (≈ 7.5 µM) | 10 (≈ 30 µM) | – | – | 7.5 | 4 | – | – | – | –
CCc1cc(Nc2cc(=O)n(CCCCN3CCOCC3)c(=O)[nH]2)ccc1C.Cl | 10 | 5 | 10 | – | 5 | 10 | 0.052 | 2 | 1.7 | 4 | 5 | 6.77 | 3.9 | AUC [22]: 26.9 µg·h/mL; AUC [23]: 50.7 µg·h/mL; Cmax [24]: 7.3 µg/mL; half-life [25]: 111 min; Tmax [26]: 60 min; AUC [27]: 15.4 µg·h/mL
CCc1cc(Nc2cc(=O)n(CCCN3CCOCC3)c(=O)[nH]2)ccc1C | 5 (≈ 13.4 µM) | 10 (≈ 26.8 µM) | – | 10 (≈ 26.8 µM) | 5 (≈ 13.4 µM) | 10 (≈ 26.8 µM) | – | 1.6 | 2.9 | – | – | – | – | –
